Data as given in ChEMBL document CHEMBL3098105, “7,7'-Diazaindirubin--a small molecule inhibitor of casein kinase 2 in vitro and in cells” (Bioorg Med Chem, 2014).
pIC50: −log10 of the molar value. The source made the active and inactive calls. No cut-off for these calls is given here.

How the values were obtained:
[1] = molecular target: Ribosomal protein S6 kinase alpha-1 (Homo sapiens) (UniProt Q15418); assay: Inhibition of human Rsk1 assessed as residual activity at 1 uM relative to control
[2] = molecular target: Mitogen-activated protein kinase 13 (Homo sapiens) (UniProt O15264); assay: Inhibition of human SAPK4 assessed as residual activity at 1 uM relative to control
[3] = molecular target: Fibroblast growth factor receptor 1 (Homo sapiens) (UniProt P11362); assay: Inhibition of FGF-R1 (unknown origin) assessed as residual activity at 1 uM relative to control
Chain of Fibroblast growth factor receptor 1 (Homo sapiens) (P11362 22-822 limits assumed): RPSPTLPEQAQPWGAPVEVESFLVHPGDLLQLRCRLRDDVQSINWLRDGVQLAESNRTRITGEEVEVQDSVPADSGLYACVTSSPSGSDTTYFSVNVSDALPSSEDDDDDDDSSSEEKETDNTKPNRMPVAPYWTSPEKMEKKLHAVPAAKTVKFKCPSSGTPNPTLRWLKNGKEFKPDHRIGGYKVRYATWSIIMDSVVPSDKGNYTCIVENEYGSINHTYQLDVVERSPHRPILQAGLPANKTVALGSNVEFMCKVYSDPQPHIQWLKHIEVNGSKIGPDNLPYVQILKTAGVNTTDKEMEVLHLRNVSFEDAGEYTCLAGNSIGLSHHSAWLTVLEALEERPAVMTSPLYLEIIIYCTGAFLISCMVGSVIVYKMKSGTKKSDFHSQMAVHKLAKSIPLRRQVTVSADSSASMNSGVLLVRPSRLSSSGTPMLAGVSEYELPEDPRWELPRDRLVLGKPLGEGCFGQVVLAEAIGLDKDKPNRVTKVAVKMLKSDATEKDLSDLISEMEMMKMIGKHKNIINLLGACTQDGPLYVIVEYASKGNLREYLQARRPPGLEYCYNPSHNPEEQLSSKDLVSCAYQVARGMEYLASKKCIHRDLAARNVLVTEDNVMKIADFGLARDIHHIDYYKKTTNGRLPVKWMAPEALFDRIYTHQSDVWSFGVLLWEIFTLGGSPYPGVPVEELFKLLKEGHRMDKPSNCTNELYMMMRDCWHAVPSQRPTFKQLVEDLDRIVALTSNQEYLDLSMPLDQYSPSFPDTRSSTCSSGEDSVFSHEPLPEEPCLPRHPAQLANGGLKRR

[4] = molecular target: Serine/threonine-protein kinase PAK 6 (Homo sapiens) (UniProt Q9NQU5); assay: Inhibition of human PAK6 assessed as residual activity at 1 uM relative to control
[5] = molecular target: Ribosomal protein S6 kinase alpha-2 (Homo sapiens) (UniProt Q15349); assay: Inhibition of human Rsk3 assessed as residual activity at 1 uM relative to control
Chain of Ribosomal protein S6 kinase alpha-2 (Homo sapiens) (Q15349 whole entry): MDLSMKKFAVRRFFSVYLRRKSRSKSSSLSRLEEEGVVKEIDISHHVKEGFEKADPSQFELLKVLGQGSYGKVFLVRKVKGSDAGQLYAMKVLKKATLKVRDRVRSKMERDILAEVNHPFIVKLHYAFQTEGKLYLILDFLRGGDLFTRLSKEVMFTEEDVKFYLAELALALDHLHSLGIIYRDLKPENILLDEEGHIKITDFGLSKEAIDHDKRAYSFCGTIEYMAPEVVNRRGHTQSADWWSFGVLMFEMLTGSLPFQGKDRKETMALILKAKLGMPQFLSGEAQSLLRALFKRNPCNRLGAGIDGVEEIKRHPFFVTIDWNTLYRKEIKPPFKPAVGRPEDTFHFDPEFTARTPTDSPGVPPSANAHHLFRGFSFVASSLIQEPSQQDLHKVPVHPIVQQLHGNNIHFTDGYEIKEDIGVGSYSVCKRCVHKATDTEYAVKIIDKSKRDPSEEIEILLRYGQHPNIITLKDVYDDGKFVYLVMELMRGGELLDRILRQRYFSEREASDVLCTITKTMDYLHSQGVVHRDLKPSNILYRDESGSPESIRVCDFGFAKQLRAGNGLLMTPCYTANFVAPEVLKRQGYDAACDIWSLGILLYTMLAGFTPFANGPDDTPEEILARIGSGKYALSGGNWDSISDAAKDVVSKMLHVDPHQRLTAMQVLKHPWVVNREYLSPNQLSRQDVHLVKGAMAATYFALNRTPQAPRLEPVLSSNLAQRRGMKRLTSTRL

[6] = molecular target: High affinity nerve growth factor receptor (Homo sapiens) (UniProt P04629); assay: Inhibition of human TrkA assessed as residual activity at 1 uM relative to control
[7] = molecular target: Casein kinase I isoform gamma-1 (Homo sapiens) (UniProt Q9HCP0); assay: Inhibition of human CK1gamma1 assessed as residual activity at 1 uM relative to control
Chain of Casein kinase I isoform gamma-1 (Homo sapiens) (Q9HCP0 whole entry, looked up, canonical isoform): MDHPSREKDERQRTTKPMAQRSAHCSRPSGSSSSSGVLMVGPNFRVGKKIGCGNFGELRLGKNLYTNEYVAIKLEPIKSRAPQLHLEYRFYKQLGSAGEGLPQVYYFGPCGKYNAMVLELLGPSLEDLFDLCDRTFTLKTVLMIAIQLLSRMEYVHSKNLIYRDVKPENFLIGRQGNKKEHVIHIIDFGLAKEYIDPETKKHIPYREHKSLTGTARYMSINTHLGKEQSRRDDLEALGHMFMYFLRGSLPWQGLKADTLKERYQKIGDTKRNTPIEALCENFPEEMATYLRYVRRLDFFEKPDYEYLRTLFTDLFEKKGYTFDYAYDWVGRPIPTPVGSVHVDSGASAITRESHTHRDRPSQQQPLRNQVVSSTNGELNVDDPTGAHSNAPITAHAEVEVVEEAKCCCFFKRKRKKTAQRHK

[8] = molecular target: Protein kinase C gamma type (Homo sapiens) (UniProt P05129); assay: Inhibition of human PKCgamma assessed as residual activity at 1 uM relative to control
[9] = molecular target: Ephrin type-B receptor 4 (Homo sapiens) (UniProt P54760); assay: Inhibition of human EphB4 assessed as residual activity at 1 uM relative to control
NCI-H23 = assay: Antiproliferative activity against human NCI-H23 cells after 3 days by sulforhodamine B assay; format: functional; details: NCI-H23, 72 h
How it was run: (§1)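 Tested in the NCI 60 cell line panel. GI50 is the concentration giving 50% inhibition of cell growth, and values are the mean of two series of tests.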

[10] = Antiproliferative activity against human LXFL 529L cells after 3 days by SRB assay; format: functional, cell-based; details: 72 h
How it was run: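 Cells grown at 37 °C, 5% CO2, with 10% heat-inactivated FBS: LXFL529L in RPMI 1640, MCF7 and HT29 in DMEM. Seeded, allowed 24 h growth, then exposed to the drug at various concentrations for 3 days in serum medium. Fixed with TCA for 1 h at 4 °C, stained with 0.4% SRB, eluted in 10 mM Tris pH 10.5, read at 570 nm as % T/C. IC50 taken from dose–response curves of at least three independent experiments.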

[11] = molecular target: CDK3/Cyclin E (Homo sapiens) (UniProt P24864+Q00526); assay: Inhibition of human CDK3/cyclinE assessed as residual activity at 1 uM relative to control; format: protein-complex assay
[12] = molecular target: Tyrosine-protein kinase ZAP-70 (Homo sapiens) (UniProt P43403); assay: Inhibition of human ZAP-70 assessed as residual activity at 1 uM relative to control
HL-60 = assay: Antiproliferative activity against human HL60 cells after 3 days by sulforhodamine B assay; format: functional; details: HL-60, 72 h; how it was run: as §1
K562 = assay: Antiproliferative activity against human K562 cells after 3 days by sulforhodamine B assay; format: functional; details: K562, 72 h; how it was run: as §1
KM12 = assay: Antiproliferative activity against human KM12 cells after 3 days by sulforhodamine B assay; format: functional; details: KM12, 72 h; how it was run: as §1
[13] = molecular target: Tyrosine-protein kinase ABL1 (Homo sapiens) (UniProt P00519); assay: Inhibition of human Abl assessed as residual activity at 1 uM relative to control
[14] = molecular target: Fibroblast growth factor receptor 3 (Homo sapiens) (UniProt P22607); assay: Inhibition of human FGFR3 assessed as residual activity at 1 uM relative to control
Chain of Fibroblast growth factor receptor 3 (Homo sapiens) (P22607 23-806 limits assumed): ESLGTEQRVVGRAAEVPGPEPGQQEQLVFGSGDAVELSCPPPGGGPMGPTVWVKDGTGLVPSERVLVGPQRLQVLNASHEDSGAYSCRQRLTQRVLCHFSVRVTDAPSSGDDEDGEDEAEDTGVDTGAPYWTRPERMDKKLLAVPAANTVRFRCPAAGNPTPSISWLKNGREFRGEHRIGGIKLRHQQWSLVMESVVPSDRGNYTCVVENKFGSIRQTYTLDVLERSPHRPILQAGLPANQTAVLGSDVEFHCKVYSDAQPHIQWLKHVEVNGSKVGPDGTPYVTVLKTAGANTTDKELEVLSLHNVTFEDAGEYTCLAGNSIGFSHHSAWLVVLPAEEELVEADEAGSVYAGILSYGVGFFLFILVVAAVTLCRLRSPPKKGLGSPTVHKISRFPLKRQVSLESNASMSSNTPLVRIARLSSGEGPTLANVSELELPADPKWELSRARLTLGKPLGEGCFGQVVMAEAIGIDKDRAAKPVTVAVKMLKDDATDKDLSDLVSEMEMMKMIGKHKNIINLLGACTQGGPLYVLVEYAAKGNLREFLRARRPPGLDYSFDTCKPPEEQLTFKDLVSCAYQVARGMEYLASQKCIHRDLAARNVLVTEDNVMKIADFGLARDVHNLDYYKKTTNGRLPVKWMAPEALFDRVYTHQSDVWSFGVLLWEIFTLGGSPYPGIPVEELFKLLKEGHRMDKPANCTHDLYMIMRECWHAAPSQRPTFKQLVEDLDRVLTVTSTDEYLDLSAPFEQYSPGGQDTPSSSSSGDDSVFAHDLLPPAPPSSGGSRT

[15] = molecular target: CDK9/cyclin T1 (Homo sapiens) (UniProt O60563+P50750); assay: Inhibition of human CDK9/cyclin T1 assessed as residual activity at 1 uM relative to control; format: protein-complex assay
[16] = molecular target: Ephrin type-A receptor 2 (Homo sapiens) (UniProt P29317); assay: Inhibition of human EphA2 assessed as residual activity at 1 uM relative to control
Homo sapiens = species on record: Homo sapiens; assay: Inhibition of human PKA assessed as residual activity at 1 uM relative to control
[17] = molecular target: Vascular endothelial growth factor receptor 3 (Homo sapiens) (UniProt P35916); assay: Inhibition of VEGF-R3 (unknown origin) assessed as residual activity at 10 uM relative to control
Chain of Vascular endothelial growth factor receptor 3 (Homo sapiens) (P35916 whole entry): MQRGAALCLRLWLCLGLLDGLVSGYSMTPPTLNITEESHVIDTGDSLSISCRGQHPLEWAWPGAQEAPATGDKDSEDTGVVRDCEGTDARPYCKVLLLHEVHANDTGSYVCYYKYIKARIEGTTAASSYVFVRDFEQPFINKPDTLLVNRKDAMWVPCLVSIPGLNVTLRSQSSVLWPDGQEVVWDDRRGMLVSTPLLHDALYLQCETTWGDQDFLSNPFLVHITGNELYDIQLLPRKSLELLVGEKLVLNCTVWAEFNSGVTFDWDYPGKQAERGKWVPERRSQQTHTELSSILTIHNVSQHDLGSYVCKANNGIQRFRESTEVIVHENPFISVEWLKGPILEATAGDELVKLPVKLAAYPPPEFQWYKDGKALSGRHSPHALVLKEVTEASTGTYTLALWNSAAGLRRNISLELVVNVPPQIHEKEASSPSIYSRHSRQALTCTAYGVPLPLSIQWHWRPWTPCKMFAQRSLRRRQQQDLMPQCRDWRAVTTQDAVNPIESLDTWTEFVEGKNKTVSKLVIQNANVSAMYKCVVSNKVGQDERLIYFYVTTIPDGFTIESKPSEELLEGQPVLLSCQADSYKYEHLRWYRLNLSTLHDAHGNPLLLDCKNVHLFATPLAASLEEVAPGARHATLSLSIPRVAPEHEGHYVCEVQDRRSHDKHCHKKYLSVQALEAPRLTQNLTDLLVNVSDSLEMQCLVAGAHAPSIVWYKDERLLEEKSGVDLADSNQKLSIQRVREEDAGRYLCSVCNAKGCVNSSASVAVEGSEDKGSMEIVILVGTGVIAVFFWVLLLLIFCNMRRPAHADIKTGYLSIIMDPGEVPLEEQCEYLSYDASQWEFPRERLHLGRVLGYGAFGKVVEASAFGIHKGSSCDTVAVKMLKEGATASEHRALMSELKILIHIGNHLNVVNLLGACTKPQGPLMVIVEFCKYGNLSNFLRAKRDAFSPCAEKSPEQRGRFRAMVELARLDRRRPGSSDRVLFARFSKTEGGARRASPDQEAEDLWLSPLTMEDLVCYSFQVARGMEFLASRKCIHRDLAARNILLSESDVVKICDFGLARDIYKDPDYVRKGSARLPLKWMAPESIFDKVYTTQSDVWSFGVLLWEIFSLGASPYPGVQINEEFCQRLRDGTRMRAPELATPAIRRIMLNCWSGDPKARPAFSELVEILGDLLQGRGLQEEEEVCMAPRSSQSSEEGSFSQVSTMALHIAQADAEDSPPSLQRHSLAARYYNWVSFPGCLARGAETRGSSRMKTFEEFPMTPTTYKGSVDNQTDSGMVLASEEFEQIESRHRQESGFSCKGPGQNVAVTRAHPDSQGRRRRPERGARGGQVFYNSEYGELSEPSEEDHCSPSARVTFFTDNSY

[18] = molecular target: Serine/threonine-protein kinase haspin (Homo sapiens) (UniProt Q8TF76); assay: Inhibition of human Haspin assessed as residual activity at 1 uM relative to control
[19] = molecular target: Fibroblast growth factor receptor 4 (Homo sapiens) (UniProt P22455); assay: Inhibition of human FGFR4 assessed as residual activity at 1 uM relative to control
Chain of Fibroblast growth factor receptor 4 (Homo sapiens) (P22455 22-802 limits assumed): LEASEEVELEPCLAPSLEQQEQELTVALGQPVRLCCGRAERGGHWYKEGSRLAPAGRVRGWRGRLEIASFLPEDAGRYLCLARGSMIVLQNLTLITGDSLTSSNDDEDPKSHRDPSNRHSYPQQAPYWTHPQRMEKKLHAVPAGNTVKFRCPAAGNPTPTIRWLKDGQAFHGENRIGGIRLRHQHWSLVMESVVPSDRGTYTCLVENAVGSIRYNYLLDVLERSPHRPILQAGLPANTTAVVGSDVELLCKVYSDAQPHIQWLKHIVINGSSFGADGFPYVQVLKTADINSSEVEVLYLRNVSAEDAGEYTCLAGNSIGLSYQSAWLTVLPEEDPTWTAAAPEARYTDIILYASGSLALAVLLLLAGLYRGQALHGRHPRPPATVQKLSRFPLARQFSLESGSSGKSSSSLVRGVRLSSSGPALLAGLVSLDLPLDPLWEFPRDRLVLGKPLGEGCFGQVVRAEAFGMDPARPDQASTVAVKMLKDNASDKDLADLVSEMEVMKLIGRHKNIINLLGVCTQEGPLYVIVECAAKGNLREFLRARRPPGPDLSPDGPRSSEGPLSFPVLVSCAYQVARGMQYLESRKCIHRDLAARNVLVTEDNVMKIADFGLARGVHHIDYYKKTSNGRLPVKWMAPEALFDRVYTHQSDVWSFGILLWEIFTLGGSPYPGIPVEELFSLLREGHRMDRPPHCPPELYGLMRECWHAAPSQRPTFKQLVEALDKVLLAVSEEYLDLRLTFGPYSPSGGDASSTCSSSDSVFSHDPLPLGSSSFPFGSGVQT

[20] = molecular target: Hepatocyte growth factor receptor (Homo sapiens) (UniProt P08581); assay: Inhibition of human Met assessed as residual activity at 1 uM relative to control
RPMI-8226 = assay: Antiproliferative activity against human RPMI8226 cells after 3 days by sulforhodamine B assay; format: functional; details: RPMI-8226, 72 h; how it was run: as §1
[21] = molecular target: Serine/threonine-protein kinase Sgk2 (Homo sapiens) (UniProt Q9HBY8); assay: Inhibition of human SGK2 assessed as residual activity at 1 uM relative to control
[22] = molecular target: Serine/threonine-protein kinase VRK2 (Homo sapiens) (UniProt Q86Y07); assay: Inhibition of human VRK2 assessed as residual activity at 1 uM relative to control
[23] = molecular target: Serine/threonine-protein kinase DCLK2 (Homo sapiens) (UniProt Q8N568); assay: Inhibition of human DCAMKL2 assessed as residual activity at 1 uM relative to control
[24] = molecular target: Serine/threonine-protein kinase Chk2 (Homo sapiens) (UniProt O96017); assay: Inhibition of human CHK2 assessed as residual activity at 1 uM relative to control
[25] = molecular target: Vascular endothelial growth factor receptor 3 (Homo sapiens) (UniProt P35916); assay: Inhibition of VEGF-R3 (unknown origin) assessed as residual activity at 1 uM relative to control
[26] = molecular target: Casein kinase II (Homo sapiens) (UniProt P67870+P68400+P19784); assay: Inhibition of CK2 in human PANC1 cells assessed as reduction of Akt phosphorylation at S473 at 0.25 to 8 uM after 2 hrs by Western blot analysis; format: cell-based; details: PANC-1
How it was run: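 Panc1 cells were cultured in DMEM with 10% heat-inactivated FBS and penicillin/streptomycin at 37 °C and 5% CO2. Cells were treated with a range of concentrations for 2 h, with Ly294002 as positive control. Urea-buffer lysates (20–40 µg protein) were separated on 10% SDS–PAGE and probed for pAkt (S473) and β-actin. Detection was by ECL.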

[27] = molecular target: Proto-oncogene tyrosine-protein kinase Src (Homo sapiens) (UniProt P12931); assay: Inhibition of human cSRC assessed as residual activity at 1 uM relative to control
[28] = molecular target: Tyrosine-protein kinase CSK (Homo sapiens) (UniProt P41240); assay: Inhibition of human CSK assessed as residual activity at 1 uM relative to control
[29] = molecular target: Fibroblast growth factor receptor 1 (Homo sapiens) (UniProt P11362); assay: Inhibition of human FGFR1 assessed as residual activity at 1 uM relative to control

Structure (SMILES): O=C1Nc2ncccc2/C1=C1/Nc2ncccc2C1=O
- Activity [1]: 114%
- Activity [2]: 115%
- Activity [3]: 85%
- Activity [4]: 51%
- Activity [5]: 72%
- Activity [6]: 127%
- Activity [7]: 104%
- Activity [8]: 114%
- Activity [9]: 116%
- GI50 (NCI-H23): 376 nM
- pIC50 [10]: 7.22
- Activity [11]: 74%
- Activity [12]: 78%
- GI50 (HL-60): 1850 nM
- GI50 (K562): 2260 nM
- GI50 (KM12): 387 nM
- Activity [13]: 122%
- Activity [14]: 126%
- Activity [15]: 100%
- Activity [16]: 122%
- Activity (Homo sapiens): 91%
- Activity [17]: 73%
- Activity [18]: 64%
- Activity [19]: 108%
- Activity [20]: 77%
- GI50 (RPMI-8226): 2120 nM
- Activity [21]: 127%
- Activity [22]: 110%
- Activity [23]: 100%
- Activity [24]: 120%
- Activity [25]: 82%
- inhibition [26]: Active
- Activity [27]: 63%
- Activity [28]: 122%
- Activity [29]: 101%
